Results taken from ChEMBL document CHEMBL1141286, “Benzochromenones from the marine crinoid Comantheria rotula inhibit hypoxia-inducible factor-1 (HIF-1) in cell-based reporter assays and differentially suppress the growth of certain tumor cell lines” (J Nat Prod, 2007).
Activity calls are given as the source filed them.

How the values were obtained:
T47D [1] = experiment: Inhibition of 1,10-phenanthroline-induced VEGF protein secretion in human T47D cells at 10 uM after 16 hrs by ELISA; type: functional, cell-based
How it was run: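 T47D cells stimulated with 1,10-phenanthroline, compound at 10 μM; secreted VEGF in conditioned media by ELISA, normalized to cell-lysate protein.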

MOLT-4 = experiment: Growth inhibition of human MOLT4 cells; type: functional
SR = experiment: Growth inhibition of human SR cells; type: functional
A549 = experiment: Growth inhibition of human A549 cells; type: functional
EKVX = experiment: Growth inhibition of human EKVX cells; type: functional
NCI-H322M = experiment: Growth inhibition of human NCI-H322M cells; type: functional
NCI-H460 = experiment: Growth inhibition of human NCI-H460 cells; type: functional
COLO 205 = experiment: Growth inhibition of human COLO205 cells; type: functional
HCT-15 = experiment: Growth inhibition of human HCT15 cells; type: functional
SW-620 = experiment: Growth inhibition of human SW620 cells; type: functional
SF-268 = experiment: Growth inhibition of human SF268 cells; type: functional
SF-539 = experiment: Growth inhibition of human SF539 cells; type: functional
SNB-19 = experiment: Growth inhibition of human SNB19 cells; type: functional
SNB-75 = experiment: Growth inhibition of human SNB75 cells; type: functional
LOX IMVI = experiment: Growth inhibition of human LOXIMVI cells; type: functional
SK-MEL-2 = experiment: Growth inhibition of human SK-MEL2 cells; type: functional
SK-MEL-5 = experiment: Growth inhibition of human SK-MEL5 cells; type: functional
UACC-257 = experiment: Growth inhibition of human UACC257 cells; type: functional
UACC-62 = experiment: Growth inhibition of human UACC62 cells; type: functional
SK-OV-3 = experiment: Growth inhibition of human SK-OV3 cells; type: functional
IGROV-1 = experiment: Growth inhibition of human IGROV1 cells; type: functional
786-0 = experiment: Growth inhibition of human 786-0 cells; type: functional
A498 = experiment: Growth inhibition of human A498 cells; type: functional
ACHN = experiment: Growth inhibition of human ACHN cells; type: functional
CAKI-1 = experiment: Growth inhibition of human CAKI1 cells; type: functional
SN12C = experiment: Growth inhibition of human SN12C cells; type: functional
UO-31 = experiment: Growth inhibition of human UO31 cells; type: functional
PC-3 = experiment: Growth inhibition of human PC3 cells; type: functional
MCF7 = experiment: Growth inhibition of human MCF7 cells; type: functional
NCI/ADR-RES = experiment: Growth inhibition of human NCI/ADR-RES cells; type: functional
Hs-578T = experiment: Growth inhibition of human HS578T cells; type: functional
MDA-MB-435 = experiment: Growth inhibition of human MDA-MB-435 cells; type: functional
BT-549 = experiment: Growth inhibition of human BT549 cells; type: functional
T47D [2] = experiment: Growth inhibition of human T47D cells; type: functional
HL-60 = experiment: Growth inhibition of human HL60 cells; type: functional
[3] = biological target: Hypoxia inducible factors; HIF-1-alpha, HIF-2-alpha (Homo sapiens, UniProt Q16665+Q99814); experiment: Inhibition of HIF1 activation in human T47D cells by TK-luciferase assay; type: cell-based
How it was run: (§1)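 HIF-1 reporter (pHRE-TK-Luc) assays in transfected PC-3 or T47D cells; HIF-1 induced by hypoxia or by the hypoxia mimetic 1,10-phenanthroline (10 μM); compounds at half-log concentrations; luciferase activity measured; IC50 from experiments in triplicate.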

[4] = Inhibition of 1,10-phenanthroline-induced HIF1 activation in PC3 cells by TK-luciferase assay; type: cell-based; conditions: Homo sapiens, PC-3; how it was run: as §1
[5] = read-out: Log LC50 (the source's name) (converted)

CCCc1cc(=O)c2c(OC)c3c(OC)cc(OC)cc3cc2o1
16.6 µM: GI50 (T47D [2])
51.3 µM: GI50 (PC-3)
69.2 µM: GI50 (LOX IMVI)
3.47 µM: GI50 (A498)
3.9 µM: IC50 [3]
inactive: Activity (T47D [1])
33.1 µM: GI50 (Hs-578T)
66.1 µM: GI50 (BT-549)
74.1 µM: GI50 (SNB-75) | GI50 (NCI/ADR-RES)
97.7 µM: GI50 (MDA-MB-435)
45.7 µM: GI50 (SK-MEL-5)
58.9 µM: GI50 (A549)
60.3 µM: GI50 (IGROV-1)
30.2 µM: TGI (MOLT-4; read-out: Log TGI (converted))
100 µM: GI50 (EKVX) | GI50 (SF-539)
93.3 µM: GI50 (MCF7)
85.1 µM: GI50 (NCI-H460)
91.2 µM: GI50 (786-0)
> 10 µM: IC50 [4]
42.7 µM: GI50 (UO-31) | GI50 (HL-60)
39.8 µM: GI50 (SR)
> 100 µM: GI50 (MOLT-4) | CC50 (MOLT-4; [5]) | CC50 (SR; [5]) | TGI (SR; read-out: Log TGI (converted)) | CC50 (A549; [5]) | TGI (A549; read-out: Log TGI (converted)) | CC50 (EKVX; [5]) | TGI (EKVX; read-out: Log TGI (converted)) | GI50 (NCI-H322M) | CC50 (NCI-H322M; [5]) | TGI (NCI-H322M; read-out: Log TGI (converted)) | CC50 (NCI-H460; [5]) | TGI (NCI-H460; read-out: Log TGI (converted)) | GI50 (COLO 205) | CC50 (COLO 205; [5]) | TGI (COLO 205; read-out: Log TGI (converted)) | CC50 (HCT-15; [5]) | TGI (HCT-15; read-out: Log TGI (converted)) | GI50 (SW-620) | CC50 (SW-620; [5]) | TGI (SW-620; read-out: Log TGI (converted)) | GI50 (SF-268) | LC50 (SF-268) | TGI (SF-268; read-out: Log TGI (converted)) | LC50 (SF-539) | TGI (SF-539; read-out: Log TGI (converted)) | GI50 (SNB-19) | LC50 (SNB-19) | TGI (SNB-19; read-out: Log TGI (converted)) | LC50 (SNB-75) | TGI (SNB-75; read-out: Log TGI (converted)) | LC50 (LOX IMVI) | TGI (LOX IMVI; read-out: Log TGI (converted)) | GI50 (SK-MEL-2) | LC50 (SK-MEL-2) | TGI (SK-MEL-2; read-out: Log TGI (converted)) | LC50 (SK-MEL-5) | TGI (SK-MEL-5; read-out: Log TGI (converted)) | GI50 (UACC-257) | LC50 (UACC-257) | TGI (UACC-257; read-out: Log TGI (converted)) | GI50 (UACC-62) | LC50 (lethal concentration, 50% cell kill) (UACC-62) | TGI (UACC-62; read-out: Log TGI (converted)) | GI50 (SK-OV-3) | LC50 (SK-OV-3) | TGI (SK-OV-3; read-out: Log TGI (converted)) | CC50 (IGROV-1; [5]) | TGI (IGROV-1; read-out: Log TGI (converted)) | LC50 (786-0) | TGI (786-0; read-out: Log TGI (converted)) | LC50 (A498) | TGI (A498; read-out: Log TGI (converted)) | GI50 (ACHN) | CC50 (ACHN; [5]) | TGI (ACHN; read-out: Log TGI (converted)) | GI50 (CAKI-1) | LC50 (CAKI-1) | TGI (CAKI-1; read-out: Log TGI (converted)) | GI50 (SN12C) | LC50 (SN12C) | TGI (SN12C; read-out: Log TGI (converted)) | LC50 (UO-31) | TGI (UO-31; read-out: Log TGI (converted)) | LC50 (PC-3) | TGI (PC-3; read-out: Log TGI (converted)) | LC50 (MCF7) | TGI (MCF7; read-out: Log TGI (converted)) | LC50 (concentration killing 50% of cells) (NCI/ADR-RES) | TGI (NCI/ADR-RES; read-out: Log TGI (converted)) | LC50 (Hs-578T) | TGI (Hs-578T; read-out: Log TGI (converted)) | LC50 (MDA-MB-435) | TGI (MDA-MB-435; read-out: Log TGI (converted)) | LC50 (BT-549) | TGI (BT-549; read-out: Log TGI (converted)) | LC50 (T47D [2]) | TGI (T47D [2]; read-out: Log TGI (converted)) | LC50 (HL-60) | TGI (HL-60; read-out: Log TGI (converted))
35.5 µM: GI50 (HCT-15)
